Experimental data: ChEMBL document CHEMBL1811872, “Tryptophan 2,3-dioxygenase (TDO) inhibitors. 3-(2-(pyridyl)ethenyl)indoles as potential anticancer immunomodulators” (J Med Chem, 2011)
Values after ≈ are worked out from the molar mass of the structure shown.

Experiments:
[1] = target: Tryptophan 2,3-dioxygenase (Mus musculus, UniProt P48776); test: Inhibition of mouse TDO expressed in mouse P815B cells assessed as inhibition of tryptophan catabolism by measuring kynurenine production after 8 hrs by HPLC analysis; format: cell-based
[2] = Cytotoxicity against mouse P815B cells […] by MTT assay; format: functional; settings: read-out: LD50 (the source's name)
[3] = Plasma concentration in DBA/2 mouse at 160 mg/kg/day, po administered for 7 days with water; format: ADME, organism-based; set-up: route oral
Method in brief: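 DBA/2 mice received the compound dissolved in drinking water (1 mg/mL) ad libitum. Mean water intake was 4.0 mL/mouse/day, giving about 160 mg/kg/day. Plasma levels of compound, L-Trp and kynurenine were measured at days 0, 1, 2 and 7.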

[4] = Chemical stability of the compound in phosphate buffered saline assessed as compound remaining at pH 7.4 after 1.5 hrs; format: physicochemical; settings: read-out: Stability
Method in brief: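 Compound was incubated in phosphate-buffered saline, pH 7.4, for 1.5 h; read-out was the percentage of compound recovered.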

[5] = Solubility of the compound in phosphate buffered saline at pH 7.4; format: physicochemical
Method in brief: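 Solubility was measured experimentally in phosphate buffer (PBS), pH 7.4, at room temperature.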

[6] = target: 5-hydroxytryptamine receptor 2B (Homo sapiens, UniProt P41595); test: Displacement of [125I](+/-)-DOI from human 5HT2B receptor
[7] = Displacement of [3H]RX821002 from adrenergic alpha2 receptor
[8] = Displacement of [3H]prazosin from adrenergic alpha1 receptor
[9] = target: Tryptophan 2,3-dioxygenase (Homo sapiens, UniProt P48775); test: Competitive inhibition of human recombinant TDO expressed in Escherichia coli BL21 using L-tryptophan as substrate by measuring conversion of N-formylkynurenine into kynurenine after 30 mins by Michaelis-Menten steady state analysis
Tryptophan 2,3-dioxygenase (Homo sapiens, UniProt P48775), sequence (P48775 whole entry): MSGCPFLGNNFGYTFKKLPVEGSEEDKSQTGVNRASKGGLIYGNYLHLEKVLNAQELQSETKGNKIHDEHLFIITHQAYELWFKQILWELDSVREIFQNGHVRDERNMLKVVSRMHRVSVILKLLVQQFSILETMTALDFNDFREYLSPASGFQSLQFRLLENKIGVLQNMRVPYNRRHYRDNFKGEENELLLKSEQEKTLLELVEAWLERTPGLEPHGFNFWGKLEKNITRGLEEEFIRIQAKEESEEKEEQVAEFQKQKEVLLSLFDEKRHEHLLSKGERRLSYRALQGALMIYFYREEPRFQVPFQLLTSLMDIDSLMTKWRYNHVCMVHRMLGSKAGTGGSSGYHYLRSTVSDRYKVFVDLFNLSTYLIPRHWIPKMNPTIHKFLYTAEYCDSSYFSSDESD

Tryptophan 2,3-dioxygenase (Mus musculus, UniProt P48776), sequence (P48776 whole entry): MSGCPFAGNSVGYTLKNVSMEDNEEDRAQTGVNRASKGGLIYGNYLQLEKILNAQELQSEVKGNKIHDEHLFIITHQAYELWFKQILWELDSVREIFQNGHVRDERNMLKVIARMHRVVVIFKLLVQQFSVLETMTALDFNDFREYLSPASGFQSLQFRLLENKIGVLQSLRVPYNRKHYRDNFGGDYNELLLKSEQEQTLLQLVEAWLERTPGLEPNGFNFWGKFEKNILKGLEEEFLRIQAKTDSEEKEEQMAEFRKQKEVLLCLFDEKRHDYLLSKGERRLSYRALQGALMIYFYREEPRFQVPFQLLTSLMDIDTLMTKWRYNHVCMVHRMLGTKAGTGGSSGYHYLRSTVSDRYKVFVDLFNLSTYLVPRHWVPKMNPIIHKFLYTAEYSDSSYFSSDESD
5-hydroxytryptamine receptor 2B, sequence (P41595 whole entry): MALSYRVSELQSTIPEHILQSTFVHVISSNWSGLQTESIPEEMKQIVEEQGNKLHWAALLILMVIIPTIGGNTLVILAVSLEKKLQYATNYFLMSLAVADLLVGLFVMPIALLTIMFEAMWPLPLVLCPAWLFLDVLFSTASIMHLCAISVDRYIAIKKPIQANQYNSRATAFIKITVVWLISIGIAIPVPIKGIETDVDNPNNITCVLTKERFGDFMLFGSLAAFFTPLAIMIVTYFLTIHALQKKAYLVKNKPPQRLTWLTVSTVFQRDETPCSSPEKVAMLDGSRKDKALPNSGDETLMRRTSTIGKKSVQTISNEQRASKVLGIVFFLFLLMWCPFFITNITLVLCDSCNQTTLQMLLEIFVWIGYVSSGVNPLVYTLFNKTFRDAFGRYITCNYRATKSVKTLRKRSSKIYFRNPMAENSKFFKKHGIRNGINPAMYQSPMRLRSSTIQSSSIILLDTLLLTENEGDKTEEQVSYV

Compound | IC50 [1] [µM] | CC50 [2] [µM] | further results
COc1ccc2[nH]cc(/C=C/c3cccnc3)c2c1 | 40 | > 80 | –
C(#Cc1c[nH]c2ccccc12)c1cccnc1 | 6 | 200 | –
COC(=O)c1ccc2c(/C=C/c3cccnc3)c[nH]c2c1 | > 200 | > 200 | –
COc1cccc2c(/C=C/c3cccnc3)c[nH]c12 | > 200 | > 200 | –
O=[N+]([O-])c1cccc2[nH]cc(/C=C/c3cccnc3)c12 | > 200 | > 200 | –
COc1ccc2c(/C=C/c3cccnc3)c[nH]c2c1 | > 200 | > 200 | –
O=[N+]([O-])c1ccc2[nH]cc(/C=C/c3cccnc3)c2c1 | > 200 | > 200 | –
Fc1cccc(/C=C/c2c[nH]c3cc(F)ccc23)c1 | 10 | 40 | –
C(=C\c1c[nH]c2c1ccc1ccccc12)/c1cccnc1 | > 200 | > 80 | –
C/C=C/c1c[nH]c2ccccc12 | > 80 | > 80 | –
c1cncc(CCc2c[nH]c3ccccc23)c1 | 80 | > 80 | –
COC(=O)c1cccc2[nH]cc(/C=C/c3cccnc3)c12 | > 200 | > 200 | –
Fc1ccc2c(/C=C/c3ccncc3)c[nH]c2c1 | 3 | 200 | –
N#C/C=C/c1c[nH]c2ccccc12 | 13 | > 80 | –
c1ccc2c(-c3nnn[nH]3)c[nH]c2c1 | > 80 | > 80 | –
Brc1cccc2c(/C=C/c3cccnc3)c[nH]c12 | > 20 | 20 | –
c1ccc2c(Cc3nnn[nH]3)c[nH]c2c1 | > 80 | > 80 | –
Cc1cccc2c(/C=C/c3cccnc3)c[nH]c12 | > 200 | > 200 | –
Fc1ccc2c(/C=C/c3cccc(Cl)c3)c[nH]c2c1 | > 200 | > 200 | –
C(=C\c1n[nH]c2ccccc12)/c1cccnc1 | > 200 | > 80 | –
Fc1ccc2c(/C=C/c3cccnc3)c[nH]c2c1 | 1 | > 80 | concentration at 168 h [3]: 100 nM; remaining at 1.5 h [4]: 67.6%; solubility [5]: 92 µM (≈ 21.9 µg/mL)
Cn1cc(/C=C/c2cccnc2)c2ccc(F)cc21 | > 200 | > 200 | –
C(=C\c1c[nH]c2ccccc12)/c1cccnc1 | 1 | > 80 | –
C(=C\c1ccc2[nH]ccc2c1)/c1cccnc1 | > 200 | > 80 | –
Clc1ccc2[nH]cc(/C=C/c3cccnc3)c2c1 | 20 | > 80 | –
C(=C\c1c[nH]c2ccncc12)/c1cccnc1 | > 200 | > 80 | –

Compound | IC50 [1] [µM] | CC50 [2] [µM] | further results
N#C/C=C/c1c[nH]c2cc(F)ccc12 | 3 | > 80 | –
Cc1[nH]c2ccccc2c1/C=C/c1cccnc1 | > 200 | > 200 | –
Fc1ccc2c(/C=C/c3ccccn3)c[nH]c2c1 | 3 | 100 | –
C(=C\c1c[nH]c2ccccc12)/c1nnn[nH]1 | 10 | > 80 | –
N#C/C(=C\c1c[nH]c2cc(F)ccc12)c1ccccc1 | > 80 | > 80 | –
O=C(O)c1ccc2[nH]cc(/C=C/c3cccnc3)c2c1 | > 200 | > 200 | –
N#Cc1ccc2[nH]cc(/C=C/c3cccnc3)c2c1 | > 200 | > 200 | –
N#C/C(=C\c1c[nH]c2cc(F)ccc12)C(=O)O | > 80 | > 80 | –
C(=C\c1c[nH]c2ccccc12)/c1ccccn1 | 20 | > 100 | –
Clc1ccc2c(/C=C/c3cccnc3)c[nH]c2c1 | 20 | > 40 | –
Cc1ccc2c(/C=C/c3cccnc3)c[nH]c2c1 | > 200 | > 200 | –
N#CSCCc1c[nH]c2ccccc12 | 44 | > 80 | –
C(=C\c1c(-c2ccccc2)[nH]c2ccccc12)/c1cccnc1 | > 200 | > 200 | –
COc1cc(CC(C)N)c(OC)cc1I (racemic) | – | – | Ki [6]: 0.002 µM
Brc1ccc2c(/C=C/c3cccnc3)c[nH]c2c1 | > 200 | > 200 | –
OC/C=C/c1c[nH]c2cc(F)ccc12 | 80 | 100 | –
Fc1ccc(-c2n[nH]cc2/C=C/c2cccnc2)cc1 | > 200 | > 80 | –
COC(=O)[C@@H]1[C@H]2C[C@H]3c4[nH]c5ccccc5c4CCN3C[C@@H]2CC[C@@H]1O [YOHIMBINE] | – | – | Ki [7]: 0.033 µM
C(=C\c1ccc2ccccc2c1)/c1cccnc1 | > 200 | > 80 | –
COC(=O)c1ccc2[nH]cc(/C=C/c3cccnc3)c2c1 | > 200 | > 200 | –
Clc1cccc2[nH]cc(/C=C/c3cccnc3)c12 | > 40 | 40 | –
c1ccc2c(CCc3nnn[nH]3)c[nH]c2c1 | > 80 | > 80 | –
COc1cc2nc(N3CCN(C(=O)c4ccco4)CC3)nc(N)c2cc1OC [PRAZOSIN] | – | – | Ki [8]: 71 pM
Fc1cccc2[nH]cc(/C=C/c3cccnc3)c12 | 10 | > 80 | –
Cc1ccc2[nH]cc(/C=C/c3cccnc3)c2c1 | > 200 | > 200 | –
N#Cc1cccc(/C=C/c2c[nH]c3cc(F)ccc23)c1 | 1 | 20 | –

Compound | IC50 [1] [µM] | CC50 [2] [µM] | further results
Clc1cccc2c(/C=C/c3cccnc3)c[nH]c12 | > 200 | > 200 | –
Brc1cccc2[nH]cc(/C=C/c3cccnc3)c12 | > 200 | > 200 | –
Fc1cccc2c(/C=C/c3cccnc3)c[nH]c12 | 50 | > 400 | –
c1cncc(CCCc2c[nH]c3ccccc23)c1 | > 200 | > 200 | –
N#CCc1c[nH]c2ccccc12 | > 80 | > 80 | –
N#Cc1c[nH]c2ccccc12 | > 80 | > 80 | –
N#C/C=C\c1c[nH]c2ccccc12 | > 80 | > 80 | –
COC(=O)/C=C/c1c[nH]c2cc(F)ccc12 | 2 | 40 | –
Fc1ccc2c(/C=C/c3ccc4ccccc4c3)c[nH]c2c1 | > 200 | > 200 | –
Brc1ccc2[nH]cc(/C=C/c3cccnc3)c2c1 | 40 | 20 | –
O=C(O)/C=C/c1c[nH]c2ccccc12 | 18 | > 400 | –
O=[N+]([O-])c1cccc(/C=C/c2c[nH]c3cc(F)ccc23)c1 | 3 | 40 | –
Fc1ccc2c(/C=C/c3cccc(Br)c3)c[nH]c2c1 | > 200 | > 200 | –
O=C(O)/C=C/c1c[nH]c2cc(F)ccc12 | 3 | > 400 | concentration at 168 h [3]: 1400 nM; remaining at 1.5 h [4]: 92.9%; Ki [9]: 32.4 µM; solubility [5]: > 300 µM
N#Cc1cccc2[nH]cc(/C=C/c3cccnc3)c12 | > 200 | > 200 | –
CCOC(=O)/C(C#N)=C/c1c[nH]c2cc(F)ccc12 | > 80 | > 80 | –
C(=C\c1c[nH]c2ncccc12)/c1cccnc1 | 18 | > 80 | –
COc1cccc(/C=C/c2c[nH]c3cc(F)ccc23)c1 | 10 | 40 | –
Fc1ccc2[nH]cc(/C=C/c3cccnc3)c2c1 | 5 | > 80 | –
C(=C\c1c[nH]cn1)/c1cccnc1 | > 200 | > 80 | –
C(=C\c1c[nH]c2ccccc12)/c1ccncc1 | 20 | > 100 | –
Fc1ccc2c(/C=C/c3ccccc3)c[nH]c2c1 | 40 | 40 | –
N#CCCc1c[nH]c2ccccc12 | > 80 | > 80 | –
Oc1ccc2c(/C=C/c3cccnc3)c[nH]c2c1 | > 200 | > 200 | –
O=C(O)C(=Cc1c[nH]c2cc(F)ccc12)C(=O)O | > 80 | > 80 | –
